Source: ChEMBL document CHEMBL1154785, “Identification of critical ligand binding determinants in Mycobacterium tuberculosis adenosine-5'-phosphosulfate reductase” (J Med Chem, 2009)

Experiments:
[1] = Binding affinity to Mycobacterium tuberculosis adenosine-5'-phosphosulfate reductase assessed as S-sulfocysteine formation at pH 5.5 by single turnover method in absence of thioredoxin
[2] = tested on: Mycobacterium tuberculosis; assay: Ratio of Kcat to Km of Mycobacterium tuberculosis adenosine-5'-phosphosulfate reductase; conditions: tested as the 35S-labelled form
[3] = Dissociation constant, pKa at pH 6 to 9.5; assay type: physicochemical
[4] = Dissociation constant, pKa in solution; assay type: physicochemical
[5] = Binding affinity to Mycobacterium tuberculosis adenosine-5'-phosphosulfate reductase assessed as S-sulfocysteine formation at pH 7.5 by single turnover method
[6] = Binding affinity to Mycobacterium tuberculosis adenosine-5'-phosphosulfate reductase assessed as S-sulfocysteine formation at pH 9 by single turnover method
[7] = Displacement of [35S]APS from Mycobacterium tuberculosis adenosine-5'-phosphosulfate reductase by liquid scintillation counting
Outline: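 Purified enzyme; reduction of ³⁵S-APS to sulfite at 30 °C in 100 mM bis-tris propane pH 7.5, 5 mM DTT and 10 μM thioredoxin. Quenched with 2% charcoal containing 20 mM Na₂SO₃, then ³⁵S-sulfite in the supernatant counted by scintillation. k_obs taken at varied inhibitor levels with [³⁵S-APS] ≪ K1/2, fit to competitive inhibition (Ki taken as Kd). At least two independent experiments.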

[8] = Binding affinity to Mycobacterium tuberculosis adenosine-5'-phosphosulfate reductase assessed as S-sulfocysteine formation at pH 7.5 by single turnover method in absence of MgCl2
[9] = Binding affinity to Mycobacterium tuberculosis adenosine-5'-phosphosulfate reductase assessed as S-sulfocysteine formation at pH 7.5 by single turnover method in presence of 0.5 mM MgCl2
[10] = Binding affinity to Mycobacterium tuberculosis adenosine-5'-phosphosulfate reductase assessed as S-sulfocysteine formation at pH 7.5 by single turnover method in presence of 2 mM MgCl2
[11] = tested on: Mycobacterium tuberculosis; assay: Ratio of Kd for Mycobacterium tuberculosis adenosine-5'-phosphosulfate reductase in presence of 0.5 mM MgCl2 to Kd Mycobacterium tuberculosis adenosine-5'-phosphosulfate reductase in absence of MgCl2
[12] = tested on: Mycobacterium tuberculosis; assay: Ratio of Kd for Mycobacterium tuberculosis adenosine-5'-phosphosulfate reductase in presence of 2 mM MgCl2 to Kd Mycobacterium tuberculosis adenosine-5'-phosphosulfate reductase in absence of MgCl2

O=P(O)(O)O [PHOSPHORIC ACID]
Kd [1]: 66000 µM

Nc1ncnc2c1ncn2[C@@H]1O[C@H](COP(=O)(O)OS(=O)(=O)O)[C@@H](O)[C@H]1O
Kd [1]: 0.2 µM | Ki [1]: 0.2 µM | kcat/Km [2]: 2 ×10⁶ /M/s

Nc1ncnc2c1ncn2[C@@H]1O[C@H](COP(=O)(O)O)[C@@H](OP(=O)(O)O)[C@H]1O
Kd [1]: 770 µM

Nc1ncnc2c1ncn2[C@@H]1O[C@H](COP(=O)(S)OS(=O)(=O)O)[C@@H](O)[C@H]1O (mixture of isomers)
Kd [1]: 43 µM

Nc1ncnc2c1ncn2[C@@H]1O[C@H](COP(=O)(O)CS(=O)(=O)O)[C@@H](O)[C@H]1O
Kd [1]: 700 µM

Nc1ncnc2c1ncn2[C@@H]1O[C@H](COP(=O)(O)OP(=O)(O)S)[C@@H](O)[C@H]1O (stereo partly specified)
Kd [1]: 0.15 µM | pKa [3]: 5.8 | pKa [4]: 5.2

O=S(=O)(O)O [SULFURIC ACID]
Kd [1]: ≥ 310000 µM

Nc1ncnc2c1ncn2[C@@H]1O[C@H](COP(=O)(S)OP(=O)(O)O)[C@@H](O)[C@H]1O (stereo partly specified)
Kd [1]: 0.8 µM

O[C@@H]1[C@H](O)[C@H](O)CO[C@H]1O [RIBOSE (PYRANOSE)]
Kd [1]: 680000 µM

O=P(O)(O)OC[C@H]1O[C@@H](O)[C@H](O)[C@@H]1O
Kd [1]: 93 µM

Nc1ncnc2c1ncn2[C@@H]1O[C@H](COP(=O)(O)C(F)(F)P(=O)(O)O)[C@@H](O)[C@H]1O
Kd [1]: 13 µM

Nc1ncnc2c1ncn2[C@@H]1O[C@H](CO)[C@@H](OP(=O)(O)O)[C@H]1O
Kd [1]: 3200 µM

Nc1ncnc2c1ncn2[C@@H]1O[C@H](COP(N)(=O)O)[C@@H](O)[C@H]1O
Kd [1]: 100 µM | Kd [5]: 100 µM | Kd [6]: 82 µM

Nc1ncnc2c1ncn2[C@@H]1O[C@H](COP(=O)(O)CP(=O)(O)O)[C@@H](O)[C@H]1O [PHOSPHOMETHYLPHOSPHONIC ACID ADENOSYL ESTER]
Kd [1]: 27 µM

Nc1ncnc2c1ncn2[C@@H]1O[C@H](COP(=O)(O)OP(N)(=O)O)[C@@H](O)[C@H]1O
Kd [1]: 410 µM | Kd [5]: 410 µM | Kd [6]: 56.8 µM

Nc1ncnc2c1ncn2[C@@H]1O[C@H](COP(=O)(O)NP(=O)(O)O)[C@@H](O)[C@H]1O
Kd [1]: 260 µM | Kd [5]: 257 µM | Kd [6]: 110 µM

Nc1ncnc2c1ncn2[C@@H]1O[C@H](COP(=O)(O)O)[C@@H](O)[C@H]1O [ADENOSINE PHOSPHATE]
Kd [1]: 5.4 µM | pKa [3]: 8.1 | Kd [7]: 5.4 µM | Kd [8]: 5.4 µM | Kd [9]: 21 µM | Kd [10]: 31 µM | Ratio [11]: 5 | Ratio [12]: 5

Nc1[nH]cnc2ncnc1-2 [ADENINE]
Kd [1]: ≥ 90000 µM

Nc1ncnc2c1ncn2[C@@H]1O[C@H](CO)[C@@H](O)[C@H]1O [ADENOSINE]
Kd [1]: 3000 µM

Nc1ncnc2c1ncn2[C@@H]1O[C@H](COP(=O)(O)OP(=O)(O)O)[C@@H](O)[C@H]1O [ADENOSINE DIPHOSPHATE]
Kd [1]: 4.3 µM | pKa [3]: 6.4 | Kd [8]: 4.3 µM | Kd [9]: 7.3 µM | Kd [10]: 20 µM | Ratio [11]: 5 | Ratio [12]: 5

Nc1ncnc2c1ncn2[C@@H]1O[C@H](COP(O)(O)=S)[C@@H](O)[C@H]1O
Kd [1]: 3.3 µM | pKa [3]: 7.7 | pKa [4]: 7.7
